High-throughput results: PubChem BioAssay, several laboratories
TRPC4 act = TRPC4 (mouse) channel activation; Q9QUQ5; HEK293 TRPC4beta/mu-opioid, Fluo4 calcium fluorescence; hits give high values; B-score at 10 µM; actives 0.49% (n = 310,000);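 active means B-score above 5 SD of library B-scores, and initial fluorescence ratio not above library mean plus 5 SD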;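 further: positive B-score marks a calcium rise read as TRPC4 activation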
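System – HEK293 cells stably co-expressing mouse TRPC4beta and mu-opioid receptor · Signal – Fluo4 calcium-sensitive dye fluorescence, kinetic, 1 Hz baseline · Benchmarks – buffer (low) and maximal DAMGO (high) · Read-out – B score of integrated fluorescence ratio per well · Incubation – dye loading 45 min room temperature, 110 s kinetic read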
Pemphigus Ab inh = human desmoglein-3 autoantibody binding inhibition; actives 0.48% (n = 310,000); AID 588358; binding (percent of control), % at 10 µM; DSG3-coupled beads, scFv-anti-DSG3-GFP binding, flow cytometry; hits give low values;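 active means binding more than 3 SD below its plate's average and above zero; inconclusive means below that plate limit but binding exactly zero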;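 further: hits lower antibody fragment binding to DSG3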
TRPC6 inh = mouse TRPC6 channel inhibition. AID 2553. B-score at 10 µM. HEK293-TRPC6, membrane potential dye, ACh-evoked depolarization; hits give low values. actives 1.1% (n = 310,000);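 active means B-score under library mean minus 3 SD, initial fluorescence not abnormally high, positive integrated signal ratio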;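 further: B-score derived from integrated fluorescence ratio over the kinetic read; more negative B-score means stronger inhibition of depolarization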
Target sequence (Q61143 whole entry, looked up): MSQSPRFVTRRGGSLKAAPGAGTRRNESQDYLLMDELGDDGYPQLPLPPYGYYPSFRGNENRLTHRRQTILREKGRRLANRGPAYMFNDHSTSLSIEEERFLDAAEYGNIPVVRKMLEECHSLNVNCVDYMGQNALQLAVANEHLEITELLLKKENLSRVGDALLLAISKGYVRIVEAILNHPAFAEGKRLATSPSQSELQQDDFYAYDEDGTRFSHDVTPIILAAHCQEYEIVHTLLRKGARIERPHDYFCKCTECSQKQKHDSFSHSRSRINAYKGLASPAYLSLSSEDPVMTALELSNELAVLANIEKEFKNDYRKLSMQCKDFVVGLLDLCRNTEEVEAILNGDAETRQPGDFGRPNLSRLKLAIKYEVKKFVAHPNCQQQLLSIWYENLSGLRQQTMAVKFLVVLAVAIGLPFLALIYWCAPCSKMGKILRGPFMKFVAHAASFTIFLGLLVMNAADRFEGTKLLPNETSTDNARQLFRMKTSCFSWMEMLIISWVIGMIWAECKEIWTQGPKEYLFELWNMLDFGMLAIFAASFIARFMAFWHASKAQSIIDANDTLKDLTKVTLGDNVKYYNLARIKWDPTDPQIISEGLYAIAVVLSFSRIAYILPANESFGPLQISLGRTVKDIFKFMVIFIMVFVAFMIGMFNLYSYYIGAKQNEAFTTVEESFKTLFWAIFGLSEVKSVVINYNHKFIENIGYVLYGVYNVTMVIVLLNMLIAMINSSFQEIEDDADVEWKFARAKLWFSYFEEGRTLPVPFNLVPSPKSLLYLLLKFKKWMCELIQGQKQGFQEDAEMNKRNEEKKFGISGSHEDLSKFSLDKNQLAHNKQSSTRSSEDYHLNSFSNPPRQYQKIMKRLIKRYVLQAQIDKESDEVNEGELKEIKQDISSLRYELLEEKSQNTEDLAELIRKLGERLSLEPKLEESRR
TRPC4 potent = TRPC4 (mouse) allosteric potentiation; B-score at 10 µM; Q9QUQ5; actives 0.42% (n = 310,000); AID 2227; HEK293 TRPC4beta/mu-opioid, DAMGO EC20, Fluo-4 Ca2+ flux; hits give high values;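 active means B-score of calcium response area above 5 SD of library B-scores, with initial fluorescence ratio within 5 SD of library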;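 further: B-score of integrated fluorescence ratio over time as area under calcium response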
TRPC4 block = inhibitors of mouse TRPC4 channel; actives 0.39% (n = 300,000); Q9QUQ5; AID 2247; HEK293 TRPC4beta/mu-opioid, DAMGO-evoked Fluo4 calcium flux; hits give low values; B-score at 10 µM;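 active means B-score over 3 SD under the library average, no early fluorescence shift, positive overall ratio signal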
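test system = HEK293 cells with stable TRPC4beta plus mu-opioid receptor expression | detection = Fluo4 Ca2+ flux fluorescence | read-out = integrated fluorescence ratio relative to baseline, converted to per-well B score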
TRPC6 act = mouse TRPC6 channel activation; HEK293-TRPC6 membrane potential dye fluorescence; hits give high values; B-score at 10 µM; actives 0.13% (n = 310,000); AID 2550;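 active means B-score of the integrated fluorescence ratio above library mean plus 3 SD, and starting fluorescence ratio within library mean plus 5 SD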;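 further: higher score means more depolarization so channel activation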
* = called active by the depositor; i = inactive; ? = inconclusive; . = no result shown. Sampled rows, rich in hits. Any-hit rate of the full collection: about 2.5%.

SMILES	TRPC4 act	Pemphigus Ab inh	TRPC6 inh	TRPC4 potent	TRPC4 block	TRPC6 act
CC(C)CNC(=O)CCc1nc(-c2ccccc2)no1	i	116	i	i	i	i
O=c1cc2c(nn1Cc1ccc(F)cc1)-c1ccccc1CC2	i	100	i	11*	-7*	i
O=C(O)CCN1C(=O)c2ccc(NC(=O)c3cccs3)cc2C1=O	i	97	i	i	i	i
CN1CCc2c(sc(NC(=O)c3ccc(S(=O)(=O)N4CCCC4)cc3)c2C(N)=O)C1	i	.	-6*	i	i	i
O=C(NCCCN1CCOCC1)c1cc2nc(-c3ccco3)cc(C(F)(F)F)n2n1	i	33*	i	i	i	i
O=C(Nc1cccc(Cl)c1)c1ccc(-n2cncn2)c([N+](=O)[O-])c1	i	.	-5.5*	i	i	i
O=C1OCCN/C1=C\C(=O)c1ccccc1	i	103	i	14*	i	i
CN(CCOc1ccc(Cl)cc1)CC(O)c1ccccc1 (configuration not stated)	126*	97	i	i	i	i
N#CC1=C(SCc2ccccc2)NC(=O)CC1c1cccc(O)c1 (configuration not stated)	i	83*	i	i	i	i
CSCC[C@H](NC(=O)OC(C)(C)C)C(=O)N/N=C/c1cccc2cccnc12	i	111	i	10*	i	i
N=c1c(C(=O)NC2CCCCC2)cc2c(=O)n3ccccc3nc2n1Cc1ccc(F)cc1	i	95	i	i	i	i
COc1ccc(C(=O)C2CCN(C(=S)NCCc3ccc(OC)c(OC)c3)CC2)cc1	i	-9.4*	i	i	i	i
Cc1nc2c(nc1C)C(=O)c1ccccc1C2=O	.	89	.	.	.	.
O=C(CN(Cc1ccc(F)cc1)C(=O)CNS(=O)(=O)c1ccccc1)NCC1CCCO1 (configuration not stated)	i	97	i	i	i	i
CCn1nnc2cc(C(=O)Nc3cc(Cl)ccc3C)ccc21	.	95	.	.	.	.
CCOC(=O)c1ccc(N2CCOCC2)c(NC(=O)c2c(-c3ccccc3)noc2C)c1	i	94	i	i	i	i
CN1/C(=C\C(=O)C[n+]2ccc3ccccc3c2)C(C)(C)c2ccccc21	i	.	i	i	-6*	i
CCc1ccc2nc(N=C(N)N)nc(C)c2c1	i	110	i	i	-8*	i
C=CCn1c(SCC(=O)N2CCCCC2)nnc1-c1ccncc1	75*	114	i	i	i	i
Cc1cc(C(=O)CN2C(=O)NC3(CCCc4sccc43)C2=O)c(C)n1-c1ccc(Cl)cc1 (configuration not stated)	i	92	i	10*	i	i
COc1ccc(CNC(=O)C(CCSC)NS(=O)(=O)c2ccccc2F)cc1 (configuration not stated)	i	.	i	i	i	i
O=C(/C=C/c1cccc(F)c1)N1CCc2ccccc21	i	18*	i	i	i	i
Cc1ccc(OCC(=O)NCc2n[nH]c(=O)c3ccccc23)cc1	i	97	i	i	i	i
Cc1ccc(NS(=O)(=O)c2ccc(C(=O)N3CCC3)cc2)cc1	i	107	i	i	i	i
CCCCN1C(=O)C(=Nc2cccc3cnccc23)c2ccccc21	i	97	i	20*	i	i
SMILES	TRPC4 act	Pemphigus Ab inh	TRPC6 inh	TRPC4 potent	TRPC4 block	TRPC6 act
CC(=O)Nc1cccc(NC(=O)c2ccc(C(=O)Nc3cccc(NC(C)=O)c3)nc2)c1	73*	110	i	i	i	i
CCOC(=O)CN1C(=O)C(=O)N(Cc2cccc(C)c2)C1=O	i	101	i	i	i	i
COc1ccc(C2/C(=C(\O)c3ccc4c(c3)CC(C)O4)C(=O)C(=O)N2Cc2cccnc2)c(OC)c1 (configuration not stated)	i	104	i	i	i	i
CC1=C[C@@H](C)[C@@H](c2ccccc2)OC1=O	61*	105	i	i	i	i
COc1cccc(OCC(=O)NC2CCCCC2)c1	i	103	i	31*	i	i
CN(CCOc1ccccc1)CC(O)COc1ccccc1 (configuration not stated)	i	101	i	i	-6*	i
CCn1c(SCC(=O)c2cc(C)n(CC3CCCO3)c2C)nc2ccccc21 (configuration not stated)	200*	110	i	i	-7*	i
CCCc1cc(=O)oc2cc(OCC(=O)N3CCOCC3)c(Cl)cc12	i	106	i	i	i	i
O/N=C/c1ccccc1Oc1ccc(Cl)cc1	i	102	i	i	-6*	i
Fc1ccc2nc(C3CCCCN3Cc3nc(CC4CC4)no3)[nH]c2c1 (configuration not stated)	i	2.2*	i	i	i	i
CCCCNC(=O)/C(C#N)=C/c1ccc(F)cc1F	i	81	i	27*	i	i
Cc1cccc(C(=O)OCC(=O)N(CC(C)C)c2c(N)n(Cc3ccccc3)c(=O)[nH]c2=O)c1O	i	99	i	i	i	i
CCC(=O)N1CCc2cc(OC)c(OC)cc2C1COc1ccc(C(=O)OC)cc1 (configuration not stated)	i	102	i	i	i	i
CN(CCNC(=O)CCCOc1cc(=O)n(C)c2ccccc12)Cc1ccccc1	99*	101	i	i	i	i
C/C(=N\NC(=O)c1cc(-c2cccc([N+](=O)[O-])c2)n[nH]1)c1ccc(F)cc1	i	94	i	i	i	i
CCOC(=O)C1CCN(C2CCN(C(=O)c3oc4c(C)c(C)ccc4c3C)CC2)CC1	i	128	i	i	-6*	i
CCN(CC)CCCNC(=O)c1ccc(CS(=O)(=O)c2ccccc2OC)o1	i	103	i	i	i	i
CCN1CC2=C(OC(N)=C(C#N)C2c2cccs2)/C(=C/c2cccs2)C1 (configuration not stated)	i	.	i	12*	i	i
COc1ccc(CN2CCNC(=O)C2CC(=O)N(C)C2CCOCC2)c(F)c1 (configuration not stated)	i	104	i	i	i	i
